Screening results deposited in PubChem by several laboratories.
This is a sample that favours compounds with a hit; in the whole collection about 3.5% have one here.
MEKK2 mut-MEK5: signal of MEK5 binding to mutant human MEKK2 PB1 domain. bead flow cytometry, Alexa488-MEK5 binding to MEKK2 mutant. percent response, % at 10 µM. 290,000 tested, 0.35% active; in the data active means percent response above about 24%, passing the limit was not always enough
MEKK3 PB1 HTS: modulators (inhibitors or enhancers) of MEK5 binding to human MEKK3 PB1 domain | Q99759 | bead-based flow cytometry, Alexa488-MEK5 binding to MEKK3; actives lie on both sides; 0 = blocked by unlabeled MEK5, 100 = vehicle | binding response (% of control), % at 10 µM | 290,000 tested, 1.4% active | AID 1529;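 active means binding response more than 3 SD above or below the average of its plate-row segment, actives on both sides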;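 further: Alexa488 bead fluorescence after subtracting the streptavidin-only scavenger bead signal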
ABCB1 block: blocks JC-1 efflux by human ABCB1 transporter. P08183. CCRF-Adr cells, flow cytometry. inhibition, % at 6.6 µM. 190,000 tested, 0.067% active. AID 1326; in the data active means inhibition above about 40%;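 further: 0% = vehicle and 100% = reference inhibitor; higher value means more JC-1 retained so stronger ABCB1 efflux block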
Target sequence (P08183 whole entry, looked up): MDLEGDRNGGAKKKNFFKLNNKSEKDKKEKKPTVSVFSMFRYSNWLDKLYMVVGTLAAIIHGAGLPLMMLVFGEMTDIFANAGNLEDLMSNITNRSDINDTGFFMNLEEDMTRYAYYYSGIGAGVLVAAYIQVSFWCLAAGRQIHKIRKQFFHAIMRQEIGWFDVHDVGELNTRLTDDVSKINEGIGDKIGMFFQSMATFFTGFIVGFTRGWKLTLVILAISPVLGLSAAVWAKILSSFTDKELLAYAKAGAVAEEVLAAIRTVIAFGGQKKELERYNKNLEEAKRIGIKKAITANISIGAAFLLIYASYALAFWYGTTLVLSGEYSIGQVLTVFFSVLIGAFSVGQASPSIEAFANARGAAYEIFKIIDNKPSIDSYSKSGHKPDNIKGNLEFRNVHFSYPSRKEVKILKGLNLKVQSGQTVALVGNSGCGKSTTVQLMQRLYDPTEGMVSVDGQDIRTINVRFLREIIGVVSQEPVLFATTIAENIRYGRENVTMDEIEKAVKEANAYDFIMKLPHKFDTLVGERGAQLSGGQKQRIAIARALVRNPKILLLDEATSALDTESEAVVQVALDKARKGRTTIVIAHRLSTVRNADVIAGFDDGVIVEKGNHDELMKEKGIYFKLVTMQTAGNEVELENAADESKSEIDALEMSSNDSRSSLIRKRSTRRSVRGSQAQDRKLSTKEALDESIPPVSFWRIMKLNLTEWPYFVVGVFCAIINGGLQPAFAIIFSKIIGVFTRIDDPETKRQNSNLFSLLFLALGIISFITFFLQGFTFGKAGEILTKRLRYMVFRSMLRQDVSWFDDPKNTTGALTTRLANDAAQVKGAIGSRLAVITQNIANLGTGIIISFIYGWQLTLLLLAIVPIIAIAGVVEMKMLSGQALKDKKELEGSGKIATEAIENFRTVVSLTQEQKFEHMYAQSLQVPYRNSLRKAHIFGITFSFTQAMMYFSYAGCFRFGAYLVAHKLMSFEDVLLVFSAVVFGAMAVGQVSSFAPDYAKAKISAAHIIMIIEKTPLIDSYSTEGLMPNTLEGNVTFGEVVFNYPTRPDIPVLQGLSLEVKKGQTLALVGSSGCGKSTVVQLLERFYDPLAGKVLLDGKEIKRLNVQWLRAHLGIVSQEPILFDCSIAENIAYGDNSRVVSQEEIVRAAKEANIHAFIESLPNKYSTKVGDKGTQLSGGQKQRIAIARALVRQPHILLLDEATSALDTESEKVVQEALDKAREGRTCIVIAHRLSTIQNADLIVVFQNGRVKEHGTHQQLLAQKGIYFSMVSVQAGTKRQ
ABCG2 block: blocks JC-1 efflux by human ABCG2 transporter. 190,000 tested, 0.1% active. AID 1325. inhibition, % at 6.6 µM. IgMXP3 cells, flow cytometry;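 active means inhibition above 80%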;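 further: 0% = DMSO and 100% = nicardipine control wells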
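Test system: ABCG2 IgMXP3 and barcoded ABCB1 CCRF-Adr cell mix; Schedule: cells with compound and JC-1, 10 min at 25 °C, rotating, no wash; Technique: flow cytometry of retained JC-1 fluorescence; Measure: % inhibition of efflux relative to nicardipine and DMSO; Controls: nicardipine high and DMSO low controls.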
MEKK2 WT-MEK5: raises or lowers MEK5 binding to wildtype human MEKK2 PB1 domain; Q9Y2U5; bead flow cytometry, Alexa488-MEK5 binding to MEKK2 WT; actives lie on both sides; binding response (% of control), % at 10 µM; 290,000 tested, 1.1% active; in the data active means binding response below about 67% or above about 130%
WT yeast gro inh: growth inhibition of WT yeast, mitochondrial fusion screen | AID 1362 | mitochondrial fusion phenotypic screen, WT strain | 190,000 tested, 2.1% active | inhibition, % at 10 µM; in the data active means inhibition above about 58%; tested in S. cerevisiae
MEKK2wt confirm: raises or lowers MEK5 binding to wildtype human MEKK2, retest | bead flow cytometry, Alexa488-MEK5 binding to MEKK2 WT; actives lie on both sides | binding response (% of control), % at 10 µM | AID 1892 | 5,900 tested, 2.4% active | shares compounds with MEKK3 PB1 HTS; in the data active means binding response below about 16% or above about 210%; inactive means in between
MEKK2mut-MEK5: signal of MEK5 binding to mutant human MEKK2, retest; 5,900 tested, 2% active; AID 1893; bead flow cytometry, Alexa488-MEK5 binding to MEKK2 mutant; shares compounds with MEKK3 PB1 HTS; percent response, % at 10 µM; in the data active means percent response mostly above about 71%, no sharp cut-off; inactive means mostly below about 38%;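 further: higher means compound restores mutant binding toward wildtype level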
MEKK3 confirm: MEKK3-MEK5 PB1 inhibition, single concentration confirmation; shares compounds with MEKK3 PB1 HTS; bead flow cytometry, Alexa488-MEK5 binding to MEKK3; active compounds read low; binding response (% of control), % at 10 µM; 5,900 tested, 1.8% active; AID 1894;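 active means binding response below 72% of control, or above a set upper limit, though filed actives all read lower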;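 further: 100% = DMSO only wells and 0% = binding blocked by excess unlabeled MEK5; lower values mean stronger disruption of MEK5 binding to MEKK3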
* marks the source's active call; other numbers are inactive results; nt = no result shown; [ ] = another dose, or the depositor's remark.

SMILES	MEKK2 mut-MEK5	MEKK3 PB1 HTS	ABCB1 block	ABCG2 block	MEKK2 WT-MEK5	WT yeast gro inh	MEKK2wt confirm	MEKK2mut-MEK5	MEKK3 confirm
Cc1ccc(C(=O)Nn2c(O)c(C=C3N=c4ccccc4=N3)sc2=S)cc1	-6.0	72.0	-0.9	-4.3	39.0*[inhibitor]	19.5	39.0	-30.0	91.0
Cn1c(CNc2ccc(Cl)cc2)nc2ccccc21	10.0	106.0	0.5	4.2	105.0	12.7	nt	nt	nt
O=C(CCSCCC(=O)NCCN1CCOCC1)NCCN1CCOCC1	-4.0	81.0*[inhibitor]	1.0	-8.7	89.0	0.4	97.0	1.0	99.0
Cc1ccc(NC(=O)Cn2c(O)c(N=NC(N)=S)c3ccccc32)cc1	13.0	109.0	nt	nt	109.0	nt	nt	nt	nt
CCOC(=O)c1c(NC(=O)c2ccco2)sc2c1CCCCC2	-1.0	97.0	0.2	5.0	96.0	8.6	nt	nt	nt
CCn1c(SCC(=O)O)nc2sc3c(c2c1=O)CCC3	-9.0	1.0*[inhibitor]	0.2	0.6	-1.0*[inhibitor]	-2.7	96.0	-6.0	101.0
O=C(N=Nc1c(O)[nH]c2ccc(Br)cc12)c1cc(-c2cccs2)nc2ccccc12	0.0	101.0	0.1	3.3	98.0	-9.7	nt	nt	nt
c1ccc(N2CCN(c3nc(NCc4ccco4)c4ccccc4n3)CC2)cc1	19.0	106.0	0.5	2.5	145.0*	-7.8	162.0	39.0	106.0
COc1ccc(N(CC(=O)N2CCN(c3cccc(C)c3C)CC2)S(=O)(=O)c2c(C)noc2C)cc1	-1.0	98.0	nt	nt	96.0	nt	nt	nt	nt
CCN(CC(N)=O)S(=O)(=O)c1ccc(Br)cc1	1.0	102.0	0.3	3.3	100.0	-0.5	nt	nt	nt
Cc1cccc2nc(CSc3nc4ccc([N+](=O)[O-])cc4[nH]3)cn12	0.0	151.0*	1.4	13.8	110.0	2.7	103.0	8.0	103.0
Cc1ccc(NC(=S)NCCc2c[nH]c3ccccc23)cc1	11.0	103.0	2.6	38.4	108.0	18.1	nt	nt	nt
O=C(N/N=C/C=C/c1ccccc1[N+](=O)[O-])c1cc(-c2cccnc2)nc2ccccc12	-2.0	65.0*[inhibitor]	1.2	-1.1	90.0	-0.9	103.0	3.0	106.0
c1cc(OCCCN2CCCCC2)ccc1CN1CCCCC1	33.0*	113.0	nt	nt	190.0*	nt	139.0	31.0	106.0
CCOc1ccc(Cl)cc1CSc1ncn[nH]1	-31.0	1.0*[inhibitor]	0.9	9.8	1.0*[inhibitor]	-7.3	96.0	-15.0	88.0
CC1(c2ccccc2)CC(C)(C)N2C(=O)C3(C(C#N)=C(N)Oc4cc(O)ccc43)c3cccc1c32 (stereo not drawn)	-4.0	101.0	-0.1	-0.3	88.0	1.1	nt	nt	nt
CCN(CC)c1ccc(/C=N/NS(=O)(=O)c2ccc(C)c([N+](=O)[O-])c2)cc1	10.0	98.0	-1.1	-3.0	104.0	35.8	nt	nt	nt
Cc1cc(C)n2nc(C(=O)N3CCCC(Nc4ccc(F)c(F)c4)C3)cc2n1 (stereo not drawn)	2.0	96.0	nt	nt	99.0	nt	nt	nt	nt
CCN(Cc1ccccc1)S(=O)(=O)c1ccc(C(=O)N(CCCN(C)C)c2nc3c(F)cccc3s2)cc1	43.0*	110.0	nt	nt	190.0*	nt	203.0	39.0	106.0
N#Cc1cccc(Oc2ccc(-c3cnc4ccccc4n3)cc2)c1C#N	-1.0	130.0*	0.0	0.8	100.0	9.1	98.0	-5.0	100.0
NC(=O)N/N=C/c1coc2ccc(O)cc2c1=O	-31.0	45.0*[inhibitor]	nt	nt	55.0	nt	101.0	-2.0	100.0
